# Read-outs that look alike come from different tables or passages of the source. *1 amine or outer side, *2 acyl side, *3 side chain or, on linkers, in order; H or OH if unused. Where a SMILES comes first, the peptide text is derived from it. Bridges are numbered along the chain shown (N, C = ends). Roman numbers before positions name the chains, in order. [ ]: non-standard residue; d: D form. Hexamethylenediamine = C(CCCN[*:2])CCN[*:1]; Dip = N[C@H](C(=O)O)C(c1ccccc1)c1ccccc1; Chg = N[C@H](C(=O)O)C1CCCCC1; NMeA = CN[C@@H](C)C(=O)O
# Columns and labels:
# TRAF1 [1] = format: cell-based, human; conditions: 24 h; for effect on TRAF1 levels: RAJI cells, 0.1 nM-10 μM; for IC50: Homo sapiens, Raji, read-out: IC50 for reducing TRAF1
# Procedure, shortened: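 shCTL RAJI cells were seeded at 2 × 10^5 per well in RPMI 1640 with 10% FCS, 2-ME, glutamine, pen/strep and non-essential amino acids. Test compound was added at 0.1 nM–10 μM (0.1% DMSO final) for 24 h. Staining: Fc block, viability dye, Foxp3-buffer fixation/permeabilisation, rat anti-TRAF1 (clone 1F3) with goat anti-rat PE secondary. TRAF1 dMFI = MFI minus FMO background.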
# [2] = test system: TRAF1 in the CD40 signaling complex; format: cell-based, human; conditions: BV6 5 μM
# Procedure, shortened: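 shCTL or shPKN1 RAJI cells (6 × 10^6) received cycloheximide 3 μg/ml for the indicated times, ± BV6 5 μM, and were lysed in 1% NP-40 with protease/phosphatase inhibitors. For IP1, Protein G magnetic beads were loaded with 0.5 μg anti-CD40 (10 min, RT), then incubated with lysate overnight at 4°C. Unbound material was re-precipitated with 0.5 μg anti-TRAF1 (IP2). Both IPs and lysates were western blotted for TRAF1.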
# pNF-κB p65 = pNF-κB p65 phosphoflow in live primary CLL cells after 24 h treatment; format: cell-based, human; conditions: for IC50: Homo sapiens, CLL cell, read-out: IC50 for decrease in pNF-κB p65 (dMFI)
# pS6 = pS6 phosphoflow in live primary CLL cells after 24 h treatment; format: cell-based, human; conditions: for IC50: Homo sapiens, CLL cell, read-out: IC50 for decrease in pS6 (dMFI)
# pERK [3] = experiment: pERK phosphoflow in live primary CLL cells after 24 h treatment; format: cell-based, human; conditions: for IC50: Homo sapiens, CLL cell, read-out: IC50 for decrease in pERK (dMFI)
# pERK [4] = experiment: pERK by flow cytometry in RAJI cells after 24 h inhibitor treatment; format: cell-based, human
# Bcl-2 = Bcl-2 by flow cytometry in live primary CLL cells after 24 h treatment; format: cell-based, human; conditions: for IC50: Homo sapiens, CLL cell, read-out: IC50 for lowering Bcl-2 (Bcl-2 dMFI)
# Procedure, shortened: (§1)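 Primary CLL cells were thawed and resuspended at 8 × 10^6 cells/mL in high-glucose complete medium (2.5 g/L total glucose). They were plated at 2 × 10^6 per well on confluent OP9 stroma, rested overnight, then treated 24 h with test compound at 0.1% DMSO final. Staining: Fc block, viability dye, CD19/CD5, Foxp3-buffer fix/perm, then intracellular Bcl-2 BV421 or Mcl-1 AF647. Live CD5+CD19+ gate; dMFI = MFI minus FMO; n = 6 donors, 2 experiments pooled.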
# primary CLL cells = experiment: Cell death; format: cell-based, human; conditions: for IC50: Homo sapiens, CLL cell, read-out: IC50 for cell death; for primary CLL cells died: cleaved caspase-3
# PRK1(h) = PRK1(h) (Homo sapiens, UniProt Q16512); experiment: Dose titration of selected inhibitors against PKN1 kinase activity in vitro; format: biochemical
# Chain of PRK1(h) (Q16512 whole entry): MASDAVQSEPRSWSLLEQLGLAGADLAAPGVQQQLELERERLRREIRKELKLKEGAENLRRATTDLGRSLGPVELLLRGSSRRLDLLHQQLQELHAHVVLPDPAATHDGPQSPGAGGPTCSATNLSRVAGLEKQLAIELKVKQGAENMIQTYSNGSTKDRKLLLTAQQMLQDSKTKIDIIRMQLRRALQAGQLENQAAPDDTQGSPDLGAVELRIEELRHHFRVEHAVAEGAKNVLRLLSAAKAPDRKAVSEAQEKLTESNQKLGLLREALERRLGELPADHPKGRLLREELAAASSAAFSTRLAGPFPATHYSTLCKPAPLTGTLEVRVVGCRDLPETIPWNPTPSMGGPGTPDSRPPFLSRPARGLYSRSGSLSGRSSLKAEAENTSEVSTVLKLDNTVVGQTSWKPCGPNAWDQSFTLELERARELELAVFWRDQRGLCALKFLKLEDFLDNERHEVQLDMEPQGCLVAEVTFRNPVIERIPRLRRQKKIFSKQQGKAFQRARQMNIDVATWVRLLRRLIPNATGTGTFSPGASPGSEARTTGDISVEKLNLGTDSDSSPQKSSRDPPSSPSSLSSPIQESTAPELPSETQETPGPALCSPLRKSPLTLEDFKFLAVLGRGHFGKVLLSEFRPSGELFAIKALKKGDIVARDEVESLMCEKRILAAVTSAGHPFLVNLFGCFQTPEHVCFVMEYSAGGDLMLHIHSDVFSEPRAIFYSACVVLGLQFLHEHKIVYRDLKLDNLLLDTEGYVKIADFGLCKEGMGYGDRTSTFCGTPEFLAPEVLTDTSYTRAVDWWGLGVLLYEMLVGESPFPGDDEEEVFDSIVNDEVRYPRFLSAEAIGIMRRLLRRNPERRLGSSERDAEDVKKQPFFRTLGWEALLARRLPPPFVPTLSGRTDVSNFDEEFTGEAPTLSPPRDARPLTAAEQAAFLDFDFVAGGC
# Mcl-1 = Mcl-1 by flow cytometry in live primary CLL cells after 24 h treatment; format: cell-based, human; conditions: for IC50: Homo sapiens, CLL cell, read-out: IC50 for lowering Mcl-1 (Mcl-1 dMFI)
# Procedure, shortened: as §1
# TRAF1 [5] = experiment: TRAF1 by flow cytometry in live primary CLL cells on OP9 after 24 h treatment; format: cell-based, human; conditions: for effect on TRAF1 expression: primary CLL cells, 24 h
smiles,measurement,setting,value
"CC1(COc2ccc3c(c2)ncn3-c2ccc3cccc(N4CCC(N)CC4)c3n2)COC1 [crenolanib, Crenolanib]",effect on TRAF1 levels,TRAF1 [1],increased rather than decreased
C[C@@H]1CCN(C(=O)CC#N)C[C@@H]1N(C)c1ncnc2[nH]ccc12 [tofacitinib],effect on TRAF1 levels,TRAF1 [1],minimal effects
CCCCNc1ncc2c(-c3ccc(CN4CCN(C)CC4)cc3)cn([C@H]3CC[C@H](O)CC3)c2n1 [UNC-2025],effect on TRAF1 levels,TRAF1 [1],increased rather than decreased
"CC(C)NC[C@@H](C(=O)N1CCN(c2ncnc3c2[C@H](C)C[C@H]3O)CC1)c1ccc(Cl)cc1 [ipatasertib, Ipatasertib]",IC50,TRAF1 [1],> 10000 nM
CN[C@@H](C)C(=O)N[C@H](C(=O)N1CCC[C@H]1C(=O)N[C@H](C(=O)NCCCCCCNC(=O)[C@@H](NC(=O)[C@@H]1CCCN1C(=O)[C@@H](NC(=O)[C@H](C)NC)C1CCCCC1)C(c1ccccc1)c1ccccc1)C(c1ccccc1)c1ccccc1)C1CCCCC1 [BV6] (I: H-[NMeA][Chg]P[Dip] / II: H-[NMeA][Chg]P[Dip]; linker I:C-II:C via Hexamethylenediamine),cytosolic pool of TRAF1 (IP2),"[2]; RAJI cells, cycloheximide",not sensitive
same,CD40 associated TRAF1 protein,"[2]; shCTL RAJI cells (presence of PKN1), cycloheximide 6 h",rescued
same,CD40 associated TRAF1 protein,"[2]; shPKN1 RAJI cells (absence of PKN1), cycloheximide",partially rescued
"Cn1ncc(Cl)c1-c1cc(C(=O)N[C@H](CN)Cc2ccc(F)c(F)c2)oc1Cl [uprosertib, Uprosertib]",IC50,TRAF1 [1],4900 nM
CC(=O)c1cnc2ccc(-c3cc(Cl)c(O)c(Cl)c3)nc2c1N[C@H]1CC[C@H](CN(C)C)CC1 [OTSSP167],IC50,pNF-κB p65,320 nM
same,IC50,pS6,310 nM
same,IC50,pERK [3],1040 nM
same,pERK levels,pERK [4],decreased only at the highest levels
same,IC50,Bcl-2,49.8 nM
same,IC50,primary CLL cells; 24 h,45.9 nM
same,reduction of IC50 for cell death compared to treatment alone,primary CLL cells; OTSSP167 with 1 nM venetoclax versus OTSSP167 alone,1.9 fold
same,cells survived treatment,"primary CLL cells; primary CLL cells, suboptimal concentration 50 nM",20–50%
same,primary CLL cells died,"primary CLL cells; suboptimal 10 nM alone, 24 h",< 15%
same,IC50,PRK1(h),11 nM
same,IC50,TRAF1 [1],18 nM
same,IC50,Mcl-1,25.7 nM
CC1(C)CCC(CN2CCN(c3ccc(C(=O)NS(=O)(=O)c4ccc(NCC5CCOCC5)c([N+](=O)[O-])c4)c(Oc4cnc5[nH]ccc5c4)c3)CC2)=C(c2ccc(Cl)cc2)C1 [venetoclax],patients whose CLL cells were enriched for TRAF1hi cells after treatment,TRAF1 [5]; dose that resulted in approximately 50% death,4 of 6
same,effect on TRAF1 expression,TRAF1 [5],lack of effect
same,IC50,primary CLL cells; 24 h,9.91 nM
same,primary CLL cells died,"primary CLL cells; suboptimal 1 nM alone, 24 h",< 15%
same,decrease of IC50 for cell death compared to treatment alone,primary CLL cells; venetoclax with 10 nM OTSSP167 versus venetoclax alone,5.8 fold
CC(C)c1cc(CNc2nc(Nc3cc(C4CC4)[nH]n3)cc(N3CCN(C)CC3)n2)on1 [XL-228],IC50,pNF-κB p65,2470 nM
same,IC50,pS6,1440 nM
same,IC50,pERK [3],2230 nM
same,IC50,Bcl-2,3520 nM
same,cells survived treatment,"primary CLL cells; primary CLL cells, suboptimal concentration 4 μM",20–50%
same,IC50,TRAF1 [1],2300 nM
same,IC50,Mcl-1,2540 nM
Clc1ccc(C2(c3ccc(-c4cn[nH]c4)cc3)CCNCC2)cc1 [AT7867],effect on levels of pNF-κB,pNF-κB p65; primary CLL cells,did not affect
same,effect on TRAF1 expression,TRAF1 [5],no effect
same,effect on pS6,pS6; primary CLL cells,slightly reduced
same,effect on pERK,pERK [3]; primary CLL cells,slightly reduced
same,effect on Bcl-2 expression,Bcl-2; primary CLL cells,did not affect
same,effect on cell death,"primary CLL cells; primary CLL cells, 24 h",no effect
same,effect on Mcl-1 expression,Mcl-1; primary CLL cells,did not affect

# From publication PMC8475556 (Oncoimmunology, 2021)
